# Screening results: PubChem BioAssay, several laboratories
# LANA-H2B inh: blockers of LANA interaction with H2A/H2B – biochemical, FP readout, HTS, primary screen | actives 0.6% (n = 320,000) | AID 2629, 2010 | cell-free LANA-H2A/H2B peptide, fluorescence polarization | Protein LANA1 (Human herpesvirus 8 type P (isolate GK18)), Q9QR71 | inhibition, % (concentration not given with the values); in the data active = inhibition mostly above about 10%, no sharp cut-off; inactive = mostly below about 6.7%
# DSG3 Ab inh: inhibitors of pemphigus antibody binding to DSG3, primary screen, biochemical, bead-based, flow cytometry, scFv-GFP; actives 0.48% (n = 310,000); AID 588358, 2011; Desmoglein-3 (Homo sapiens), P32926; DSG3-coupled beads, scFv-anti-DSG3-GFP binding; stronger effect = lower value; binding (percent of control), % at 10 µM;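 active = binding more than 3 SD below its plate's average and above zero; inconclusive = below that plate limit but binding exactly zero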;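 note: hits lower antibody fragment binding to DSG3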
# T cell HTS: modulators of CD8 T cell-vesicle binding, primary screen, mouse 2C CD8+ T cells, flow cytometry; 2C CD8+ T cell-vesicle binding; stronger effect = lower value; response (vesicle binding), % at 7 µM; actives 0.068% (n = 330,000); AID 2052, 2009;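 active = response, share of CD8 T cells binding vesicles, and their 90th percentile fluorescence all below set limits, cut at about 80% in these data, passing the limit was not always enough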;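 note: values below 100% mean blocked vesicle binding to the CD8+ T cells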
#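 Also added: QL9-peptide-loaded Drosophila micro-vesicles bearing Ld, ICAM-1 and B7-1; Test system: purified 2C TCR transgenic mouse naive CD8+ T cells; Measured by: cytometric PE anti-B7-1 and Alexa647 anti-CD8 signals after 1% paraformaldehyde fixation; Timing: binding step 1.5 h, 37 °C, antibody labelling 20 min, ice.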
# Arrestin-AP2 inh: inhibitors of beta-arrestin/AP2 binding, primary screen, biochemical, GPCR trafficking, flow cytometry; beta-arrestin 1 C-terminal peptide binding to AP2 beta2-adaptin appendage (human); actives 0.31% (n = 340,000); inhibition, % at 10 µM; FITC-arrestin peptide / GST-AP2 beads; AP2 beta2 appendage carries R879A mutation; AID 504490, 2011;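 active = inhibition above a set limit, near 3 SD of compounds lacking own fluorescence, cut at about 54% in these data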;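 note: plate controls were DMSO wells for no effect and 5 µM unlabelled arrestin peptide for full effect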
#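 System: GST-AP2 R879A bound to glutathione beads, E. coli-expressed. Also added: 50 nM FITC-arrestin peptide. Schedule: compound with beads 12 min RT, then probe 1 h RT. Signal: bead flow cytometry, FITC channel. Read-out basis: percent response.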
# HDAC3 inhib: HDAC3 deacetylase inhibitors, primary screen, biochemical, fluorescence, cell-free homogeneous; recombinant HDAC3, fluorogenic peptide/trypsin coupled; inhibition, % at 8.3 µM; actives 0.15% (n = 320,000); in the data active = inhibition above about 26%, passing the limit was not always enough; inconclusive = no clear call, values can overlap the other calls
# Target sequence (O15379 whole entry, looked up): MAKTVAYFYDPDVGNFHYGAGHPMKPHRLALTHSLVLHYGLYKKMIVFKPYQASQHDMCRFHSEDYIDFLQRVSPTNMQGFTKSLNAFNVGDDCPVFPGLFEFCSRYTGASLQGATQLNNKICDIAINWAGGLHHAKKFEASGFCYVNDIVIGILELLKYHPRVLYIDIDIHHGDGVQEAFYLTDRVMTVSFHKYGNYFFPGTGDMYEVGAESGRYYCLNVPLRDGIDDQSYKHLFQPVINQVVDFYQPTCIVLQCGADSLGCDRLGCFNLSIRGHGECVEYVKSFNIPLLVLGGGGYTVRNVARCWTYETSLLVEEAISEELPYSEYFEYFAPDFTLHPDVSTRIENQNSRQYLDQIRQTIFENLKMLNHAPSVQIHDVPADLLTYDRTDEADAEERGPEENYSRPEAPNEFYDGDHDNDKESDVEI
# * hit, by the source's call; i = inactive; u = inconclusive; x = no result shown; + = active, no number. An excerpt weighted towards active compounds, which were near 1.5% of everything screened.
SMILES,LANA-H2B inh,DSG3 Ab inh,T cell HTS,Arrestin-AP2 inh,HDAC3 inhib
C[C@@H]1CN([C@@H](C)CO)S(=O)(=O)c2ccc(Br)cc2O[C@H]1CN(C)C(=O)c1ccccc1F,x,107,x,x,x
O=C(NCCCN1CCOCC1)c1cc(-c2ccc(F)cc2)on1,-2,102,324,12,-4
COc1ccc(C(Sc2ccccc2)c2ccccc2)cc1OC (stereo not drawn),12*,103,390,-3,5
CSc1nc(=S)c2[nH]c(=S)[nH]c2[nH]1,0,83,207,-4,36*
COc1ccccc1C(=O)NC1CCN(C(=O)Nc2ccc(F)cc2)CC1,-2,126,340,3,-1
COc1cc(/C=C2\SC(=S)N(NC(=O)c3cccnc3)C2=O)ccc1O,-2,98,432,2,16
Cc1ccc(C)c(C(=O)CN2C(=O)NC3(CCCCCC3)C2=O)c1,x,100,x,3,x
COc1ccccc1CCC(=O)Oc1ccc(C#N)cc1OC,7,x,241,13,-5
COc1ccccc1NC(=S)N1CCN(C(=O)c2ccco2)CC1,16*,96,688,-4,-5
Cc1cc(-c2csc(N)n2)c(C)n1CCC(C)C,14*,86,426,-6,-6
O=C(O)/C=C/C(=O)Nc1ccc(Cl)c(C(=O)O)c1,3,107,120,-15,1
COc1ccccc1CCc1nnc(CCC(=O)NC(C)Cc2ccsc2)o1 (stereo not drawn),-2,8.6*,616,-1,1
CCSc1ccccc1-c1nc(-c2ccncc2)no1,5,70*,346,8,1
CC1(C)C(/C=C/C=C/C=C/C=C2\N(CCCCS(=O)(=O)O)c3ccc4ccccc4c3C2(C)C)=[N+](CCCCS(=O)(=O)[O-])c2ccc3ccccc3c21,10,33*,620,42,0
CCOc1ccc(NC(=S)NNC(=S)Nc2cccc(C(F)(F)F)c2)cc1,1,112,291,6,u
O=C(COC(=O)c1ccc2c(c1)C(=O)N(Cc1ccco1)C2=O)NCC(F)(F)F,0,x,220,1,4
CN(C)Cc1c(C(=O)N/N=C/c2ccncc2)nnn1-c1nonc1N,3,91,148,-6,2
Cc1ccc(SCCCCN2CCOCC2)cc1,-2,50*,693,5,0
O=[N+]([O-])c1ccc(Cl)c(/C=N/NC(=S)Nc2ccccc2)c1,0,84*,243,24,-1
CCC(=O)N1CCc2cc(S(=O)(=O)CCC(=O)N3CCN(c4ccc(F)cc4)CC3)ccc21,5,109,311,52,2
Cc1nc2ccccn2c(=O)c1CCN1CCC(C(=O)c2ccc(F)cc2)CC1,-3,102,118,-3,0
O=C(O)c1ccc(N=Nc2c(O)[nH]c3ccc(Br)cc23)cc1,4,109,104,2,4
Cn1c(=O)c2ccccc2n2c(=S)[nH]nc12,5,112,i,0,-1
CCOc1cc(C2C3=C(CCCC3=O)Nc3nc(C(=O)OC)nn32)ccc1OC (stereo not drawn),20*,x,92,7,2
COc1ccc([C@H]2N[C@]3(CCCN(Cc4ccc(F)cc4)C3=O)[C@H]3C(=O)N(C)C(=O)[C@@H]23)cc1,x,110,x,x,x
SMILES,LANA-H2B inh,DSG3 Ab inh,T cell HTS,Arrestin-AP2 inh,HDAC3 inhib
O=C1c2ccc(-c3ccc(F)cc3OCc3ccccc3)cc2S(=O)(=O)c2cccc(C(=O)N3CCN(c4ncc(Cl)cc4Cl)CC3)c21,3,85,i,-2,4
Cc1cc(OCC(=O)OCC(=O)NC2CCS(=O)(=O)C2)ccc1Cl (stereo not drawn),x,108,x,x,x
CCCN1C=CC(=C/C=C(\C#N)C(=O)OCC)C=C1,-55,x,313,x,30*
O=C1c2ccccc2C(=O)N1CCCN1C(=O)c2ccccc2C1=O,x,-1.0*,x,10,x
Nc1nnc(SCCCOc2ccc(F)cc2)s1,25*,113,430,23,-1
COc1cccc(N/C=C(\C#N)c2ccc(OCCCF)cc2)c1,4,73*,566,-3,-11
COc1ccccc1C(=O)NC(=S)Nc1ccc(S(=O)(=O)N2CCN(C)CC2)cc1,2,110,0.0*,-2,3
O=C(CN1C(=O)c2cccc([N+](=O)[O-])c2C1=O)N1CCN(S(=O)(=O)c2ccccc2)CC1,9,98,401,10,8
CN(C)S(=O)(=O)c1ccc(NC(=O)CSc2nnc(-c3ccco3)o2)cc1,-9,x,716,14,4
COc1ccc(-n2c(=S)[nH]c3cc(C(=O)Nc4ccc(OC)c(OC)c4)ccc3c2=O)cc1,126*,96,351,3,1
CCOC(=O)C1=C(C)NC(=O)NC1c1cc(Br)c(O)c(OC)c1 (stereo not drawn),-3,76*,777,1,19
CC(C)(NS(=O)(=O)OCC(Cl)(Cl)Cl)c1ccccc1,43*,100,303,-1,-5
CC(C(=O)N1CCCCC1)N(C)CC(=O)Nc1cccc(F)c1 (stereo not drawn),30*,x,402,x,3
Nc1c2c(nc3ccccc13)CSCC2,6,109,683,-5,0
O=C1CC(C(=O)N(CC2CCCO2)C(C(=O)NC2CCCCC2)c2ccncc2)CS1 (stereo not drawn),-1,91,452,-3,11
c1ccc2ncccc2c1,x,77*,0,19,x
CC(=O)N1N=C(c2cccc(NS(C)(=O)=O)c2)CC1c1cccs1 (stereo not drawn),1,95,194,-17,-6
O=C(CN1CCN(Cc2ccccc2)CC1)N/N=C\C=C/c1ccco1,12*,101,329,2,10
O=C(NCCN1C(=O)S/C(=C/c2cccnc2)C1=O)c1ccc(S(=O)(=O)N2CCCC2)cc1,x,x,x,-3,x
O=C(Oc1oc(-c2ccco2)nc1C=Nc1ccccc1)c1ccoc1,1,98,748,0,90*
